Hits are enriched below; roughly 3.7% of the tested compounds scored in any of these assays.
KCNK3 block – human KCNK3 channel inhibitors, primary screen, CHO cells, FluxOR thallium flux, B-score. Potassium channel subfamily K member 3 (Homo sapiens), O14649. FluxOR fluorescence; active compounds read low. 340,000 compounds, 0.84% hits. B-score at 10 µM;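 active = B-score under library mean minus 4 SD, starting fluorescence ratio at most library mean plus 5 SD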;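 note: more negative B-score means stronger inhibition of thallium flux through KCNK3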
KCNK9 block – KCNK9 potassium channel inhibitors, primary screen, HEK293 cells, thallium flux | Potassium channel subfamily K member 9 (Homo sapiens), Q9NPC2 | FluxOR thallium flux fluorescence; active compounds read low | B-score at 10 µM | 310,000 compounds, 1.2% hits | AID 488922, 2010;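 active = ratio B-score over 3 SD below the library mean, with starting fluorescence within 5 SD of its mean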;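 note: negative B-score means less thallium flux so channel inhibition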
Target sequence (Q9NPC2 whole entry, looked up): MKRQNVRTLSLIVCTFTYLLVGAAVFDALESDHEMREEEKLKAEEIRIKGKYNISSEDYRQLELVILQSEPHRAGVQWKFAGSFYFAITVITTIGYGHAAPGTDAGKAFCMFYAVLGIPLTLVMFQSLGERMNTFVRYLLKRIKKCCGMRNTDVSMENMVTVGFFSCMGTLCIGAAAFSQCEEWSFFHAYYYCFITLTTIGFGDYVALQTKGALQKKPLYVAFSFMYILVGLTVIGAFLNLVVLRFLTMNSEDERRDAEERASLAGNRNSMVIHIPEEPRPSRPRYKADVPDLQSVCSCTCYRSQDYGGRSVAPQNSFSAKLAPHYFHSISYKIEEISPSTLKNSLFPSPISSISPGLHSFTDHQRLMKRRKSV
hERG protect – hERG rescue from dofetilide block, primary screen, cell-based, CHO-hERG, FluxOR thallium flux, dofetilide IC70 | dofetilide IC70 present | activation (rescue from dofetilide block), less the hit threshold, % at 10 µM | 310,000 compounds, 0.51% hits | AID 1511, 2009;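 active = activation above the mean of controls blocked by dofetilide plus 5 SD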;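 note: thallium influx through hERG after potassium depolarization seen as dye fluorescence rise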
KCNQ1 inh – inhibitors of human KCNQ1 channel, primary screen, cell-based, thallium flux, high-throughput; Potassium voltage-gated channel subfamily KQT member 1 (Homo sapiens), P51787; AID 2642, 2010; CHO-K1 KCNQ1, FluxOR thallium flux fluorescence; active compounds read high; B-score at 10 µM; 310,000 compounds, 1.3% hits;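 active = compounds whose thallium flux B-score, printed positive for inhibition, exceeds three library SD while starting fluorescence stays within three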;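 note: channel opened by potassium depolarization with thallium stimulus after 20 min compound exposure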
Kir21 inh – inhibitors of mouse Kir2.1 inward-rectifier potassium channel; Inward rectifier potassium channel 2 (Mus musculus), P35561; HEK293-Kir2.1, FluxOR thallium flux fluorescence; active compounds read low; B-score at 10 µM; 310,000 compounds, 0.85% hits;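 active = fluorescence ratio B-score at or below minus 3 SD of library scores, with starting-brightness B-score within 2 SD, cut at about -4.2 in these data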;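 note: channel flux triggered by added potassium and thallium sulfate stimulus; B-score of peak minus minimum fluorescence over baseline after thallium stimulus; more negative B-score means stronger Kir2.1 block with less thallium influx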
KCNQ1 pot – potentiators or activators of KCNQ1 channel, primary screen, cell-based, thallium flux, high-throughput. Potassium voltage-gated channel subfamily KQT member 1 (Homo sapiens), P51787. CHO-K1 KCNQ1, thallium flux FluxOR fluorescence; active compounds read high. B-score at 10 µM. 310,000 compounds, 0.35% hits;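 active = fluorescence ratio B-score, a plate-corrected score, at least three library SD, with initial intensity B-score within 5 SD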
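assay system = CHO-K1 cells stably expressing KCNQ1 | medium = assay buffer, equal DMSO in all wells | timing = 37 °C overnight plating, 90-min dark dye load, 20-min compound pretreatment | measured by = kinetic FluxOR thallium fluorescence, 10-s 1-Hz baseline, 110-s post-stimulus read | measure = fluorescence change relative to baseline, converted to B score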
KCNK9 inh conf – KCNK9 potassium channel inhibitors, confirmation, HEK293 cells, thallium flux, duplicate | shares compounds with KCNK9 block | FluxOR thallium flux fluorescence | inhibition, % at 10 µM | 4,900 compounds, 43% hits | AID 492992, 2010;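 active = thallium signal inhibited by more than 5 SD of the compound-free buffer control wells, on both duplicate plates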;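 note: 0% = assay buffer control wells without compound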
Kir2-1 spec – mouse Kir2.1 channel inhibition, confirmation, selectivity assay for KCNK9 modulator project, cell-based, HEK293, thallium flux | shares compounds with KCNK9 block | Kir2.1 cells, FluxOR thallium flux fluorescence | inhibition, % at 10 µM | 4,900 compounds, 4% hits;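 active = thallium signal drop more than 5 SD beyond the mean of the no-compound control wells, seen in both duplicate plates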;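 note: signal is fluorescence rise after thallium addition divided by baseline fluorescence; plate controls were assay buffer only for no effect and full block by chlorpromazine control for full effect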
KCNK9 uninduced – thallium flux in non-induced HEK293 cells, confirmation, counter-screen for KCNK9 inhibitor project, cell-based, second counter screen, non-induced KCNK9-HEK293. shares compounds with KCNK9 block. FluxOR thallium flux. inhibition, % at 10 µM. 4,900 compounds, 40% hits. AID 492997, 2010;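 active = thallium signal drop beyond 5 SD of the untreated control mean, on both duplicate plates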;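 note: plate controls were buffer only IC0 wells for no effect and SID17386958 at its maximal inhibitory level for full effect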
An asterisk follows results filed as active; i = inactive; / = no result given.

SMILES	KCNK3 block	KCNK9 block	hERG protect	KCNQ1 inh	Kir21 inh	KCNQ1 pot	KCNK9 inh conf	Kir2-1 spec	KCNK9 uninduced
CCOC(=O)[C@@H]1[C@H]2COc3ccc(Br)cc3[C@H]2N2C(=O)N(c3ccc(C(F)(F)F)cc3)C(=O)[C@]12C	i	/	/	/	/	/	/	/	/
NC(N)=Nc1nc(-c2ccccc2)c2ccccc2n1	i	-9.61*	-20.8	i	-3.39	i	27.0%*	i	i
CCCCOc1ccccc1NC(=O)c1scc2c1OCCO2	i	-11.7*	-20.0	i	0.21	i	47.5%*	i	36.0%*
COc1ccc(C(=O)NC(=S)Nc2ccc(CN3CCOCC3)cc2)cc1Br	i	i	1.0	i	-0.18	i	i	i	i
CC(C)OP(=O)(c1ccc(N(C)C)cc1)C(O)c1cccnc1 (stereo not drawn)	i	i	-6.5	i	0.74	i	/	/	/
Cc1onc(-c2c(F)cccc2Cl)c1C(=O)ONC(=O)c1ccccc1	i	i	-6.5	i	-1.21	i	/	/	/
COC(=O)c1cc(NC(=O)Nc2cc(OC)ccc2OC)cc(C(=O)OC)c1	i	-10.6*	-16.2	i	2.22	i	31.0%*	i	i
CCOc1cc(N2CCOCC2)c(OCC)cc1NC(=O)CN1CCC(Cc2ccccc2)CC1	i	i	-4.0	i	-1.83	i	i	i	i
CC(C)CCN(CCC(C)C)CC(O)Cn1c2ccccc2c(=O)c2ccccc21 (stereo not drawn)	i	-8.11*	-4.9	i	-1.67	i	42.5%*	i	27.5%*
CC(C)c1ccc(NC(=O)c2cccc(Br)c2)cc1	i	-8.76*	-8.0	i	-0.09	i	38.5%*	i	i
CC1=NNC(=O)/C1=C\c1cn(-c2ccccc2)nc1-c1cccs1	i	i	-6.2	i	1	i	i	i	i
CCOc1ccc(Br)cc1S(=O)(=O)NC(=O)c1ccccc1	i	i	-6.2	i	1.37	i	/	/	/
CC(=O)N1N=C(c2ccc(C)cc2)OC1c1ccc(C(C)C)cc1 (stereo not drawn)	i	i	-9.0	i	0.92	i	i	i	30.0%*
O=C(Cc1sc(Nc2ccccc2)nc1-c1ccccc1)NCc1ccccc1	i	-9.16*	-5.5	i	0.01	i	62.5%*	i	31.0%*
CCOC(=O)c1c(N)c(C#N)cn1-c1ccccc1	i	i	-13.1	i	0.92	i	/	/	/
Cc1cc(Cl)ccc1C(=O)C1CCCN(C(=O)c2n[nH]c3c2CCCC3)C1 (stereo not drawn)	i	i	-3.9	i	-3.22	i	i	i	i
COc1cc(CNCCO)cc(Cl)c1OCc1ccc(Cl)cc1Cl	i	-8.71*	-20.1	i	-11.3*	i	46.5%*	61.5%*	i
CCc1ccccc1NC(=O)CCS(=O)(=O)c1ccc(OC)cc1	i	i	-4.5	i	0	i	/	/	/
O=C(N/N=C/c1cc(Cl)cc([N+](=O)[O-])c1O)c1cc(-c2ccccn2)nc2ccccc12	i	i	-17.6	i	1.39	i	i	i	28.0%*
CC(C)(C)OC(=O)N1CCC(c2c(C(=O)NC3CC3)cnn2-c2ccc(Cl)cc2)CC1	i	i	-6.8	i	3.33	i	i	i	i
CN(CC(=O)Nc1ccccc1Cl)C(=O)CSc1nnc(-c2ccco2)n1C	i	/	/	/	/	/	/	/	/
Cc1cc(=O)oc2cc(NC(=O)COc3ccccc3[N+](=O)[O-])ccc12	i	/	/	/	/	/	/	/	/
CC(=O)Nc1ccc(NC(=O)CS(=O)(=O)c2cn(CC(=O)N3CCC(C)CC3)c3ccccc23)cc1	i	i	-16.0	i	2.47	i	/	/	/
O=C(NNC(=S)NC(=O)c1ccc(Br)cc1)c1ccc([N+](=O)[O-])cc1	i	i	-10.6	i	0.05	i	/	/	/
CN(C)S(=O)(=O)c1ccc(C(=O)Nc2nnc(-c3ccc4c(c3)CCCC4)o2)cc1	i	i	-17.7	i	-0.29	i	i	i	i
SMILES	KCNK3 block	KCNK9 block	hERG protect	KCNQ1 inh	Kir21 inh	KCNQ1 pot	KCNK9 inh conf	Kir2-1 spec	KCNK9 uninduced
NC(=O)C(c1ccc(Cl)cc1)c1ncc(C(F)(F)F)cc1Cl (stereo not drawn)	i	i	-10.7	i	-0.56	i	/	/	/
Cc1ccc(S(=O)(=O)N2CCC[C@H]2C(=O)OCc2nc3ccccc3s2)cc1	i	/	/	/	/	/	/	/	/
Cc1nn(-c2ccccc2)c(Cl)c1/C=N/NC(=O)OC(C)(C)C	i	-11.4*	-9.1	i	-0.67	i	49.0%*	i	i
Cc1cc(C(=O)N/N=C/c2ccc(-c3cccc(Cl)c3)o2)n[nH]1	i	-14.3*	-10.1	i	-1.02	i	33.5%*	i	32.0%*
CN(Cc1ccccc1F)c1nc(-c2cccnc2)nc2ccccc12	i	-8.23*	-15.7	i	-2.38	i	31.0%*	i	27.5%*
C/C(=N\NC(=O)c1nn(C)c(C)c1Br)c1ccc(NC(=O)C2CCCC2)cc1	i	-12.1*	-7.1	i	0.96	i	68.0%*	i	i
COc1cccc(C(=O)OC(C)CN2CCCC2)c1 (stereo not drawn)	i	i	-2.1	i	0.64	i	/	/	/
Cc1ccc2c(c1)N(C(=O)CCC(=O)Nc1ccccc1Br)CC(C)O2 (stereo not drawn)	i	i	-8.2	i	-0.03	i	i	i	i
